Experimental data published in paper PMC5131535 (ACS chemical neuroscience, 2016).

Experiments:
Assay type in all cases: cell-based
[1] = target: T1, Kir3.1/3.2 (Homo sapiens, UniProt P48051+P48549); assay: Tl+ flux selectivity assay, Kir3.1/3.2; conditions: for Kir Channel Selectivity (Fold) 3.1/3.2: Thallium flux, Kir7.1 over Kir3.1/3.2
T1 sequence (P48549 1-501): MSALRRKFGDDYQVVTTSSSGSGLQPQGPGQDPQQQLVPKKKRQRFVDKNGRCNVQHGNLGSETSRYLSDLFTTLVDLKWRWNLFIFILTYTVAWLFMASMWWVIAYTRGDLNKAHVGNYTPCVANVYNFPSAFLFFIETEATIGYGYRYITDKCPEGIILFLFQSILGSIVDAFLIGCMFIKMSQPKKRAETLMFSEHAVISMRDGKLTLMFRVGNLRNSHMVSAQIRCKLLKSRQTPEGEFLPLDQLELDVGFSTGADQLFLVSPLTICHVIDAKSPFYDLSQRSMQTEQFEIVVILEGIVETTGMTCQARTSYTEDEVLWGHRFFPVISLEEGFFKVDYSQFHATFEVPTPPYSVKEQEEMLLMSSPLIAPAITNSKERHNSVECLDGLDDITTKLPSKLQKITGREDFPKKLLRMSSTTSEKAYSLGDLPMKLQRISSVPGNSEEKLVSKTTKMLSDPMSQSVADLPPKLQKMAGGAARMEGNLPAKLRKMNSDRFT
T1 sequence (P48051 1-423): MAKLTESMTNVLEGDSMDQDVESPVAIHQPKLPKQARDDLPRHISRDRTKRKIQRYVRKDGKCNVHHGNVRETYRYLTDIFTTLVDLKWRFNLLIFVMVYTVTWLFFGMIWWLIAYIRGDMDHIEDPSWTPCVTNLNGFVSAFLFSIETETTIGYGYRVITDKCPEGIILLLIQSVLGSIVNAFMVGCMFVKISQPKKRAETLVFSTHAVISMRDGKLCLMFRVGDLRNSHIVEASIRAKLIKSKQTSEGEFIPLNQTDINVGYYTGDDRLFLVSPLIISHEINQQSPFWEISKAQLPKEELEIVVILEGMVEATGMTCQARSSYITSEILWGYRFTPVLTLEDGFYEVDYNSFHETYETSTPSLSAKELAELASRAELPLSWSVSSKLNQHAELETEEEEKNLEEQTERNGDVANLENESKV

[2] = target: T2, Kir4.1 (Homo sapiens, UniProt P78508); assay: Tl+ flux selectivity assay, Kir4.1; conditions: for Kir Channel Selectivity (Fold) 4.1: Thallium flux, Kir7.1 over Kir4.1
T2 sequence (P78508 1-379): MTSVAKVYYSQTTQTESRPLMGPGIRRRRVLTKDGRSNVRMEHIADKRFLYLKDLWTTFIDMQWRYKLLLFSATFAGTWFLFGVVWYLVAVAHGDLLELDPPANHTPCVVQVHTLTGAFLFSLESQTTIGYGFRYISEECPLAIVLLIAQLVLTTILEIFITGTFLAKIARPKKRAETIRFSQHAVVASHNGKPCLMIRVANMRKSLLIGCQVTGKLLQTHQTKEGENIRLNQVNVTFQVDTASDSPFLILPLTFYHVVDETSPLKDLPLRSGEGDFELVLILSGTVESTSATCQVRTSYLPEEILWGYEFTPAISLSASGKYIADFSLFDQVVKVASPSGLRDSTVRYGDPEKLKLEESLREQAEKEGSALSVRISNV
In short: (§1)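 Tetracycline-inducible stable T-REx-HEK-293 lines, induced overnight with 1 µg/ml tetracycline in DMEM/10% dialyzed FBS. Cells loaded 1 hr with 1.2 µM Thallos-AM in HBSS/20 mM HEPES pH 7.3 with 0.01% Pluronic F-127. Baseline fluorescence (ex 470, em 540 nm) read at 1 Hz before adding stimulus buffer with 1.8 mM Tl₂SO₄. Traces normalized to first point and vehicle-subtracted; slope taken 5–20 s post-Tl⁺; IC50 by nonlinear regression of CRCs.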

[3] = tested on: Kir1.1; assay: Tl+ flux selectivity assay, Kir1.1; conditions: Thallium flux, Kir7.1 over Kir1.1
In short: as §1

[4] = target: T3, Kir2.2 (Homo sapiens, UniProt Q14500); assay: Tl+ flux selectivity assay, Kir2.2; conditions: for Kir Channel Selectivity (Fold) 2.2: Thallium flux, Kir7.1 over Kir2.2
T3 sequence (Q14500 1-433): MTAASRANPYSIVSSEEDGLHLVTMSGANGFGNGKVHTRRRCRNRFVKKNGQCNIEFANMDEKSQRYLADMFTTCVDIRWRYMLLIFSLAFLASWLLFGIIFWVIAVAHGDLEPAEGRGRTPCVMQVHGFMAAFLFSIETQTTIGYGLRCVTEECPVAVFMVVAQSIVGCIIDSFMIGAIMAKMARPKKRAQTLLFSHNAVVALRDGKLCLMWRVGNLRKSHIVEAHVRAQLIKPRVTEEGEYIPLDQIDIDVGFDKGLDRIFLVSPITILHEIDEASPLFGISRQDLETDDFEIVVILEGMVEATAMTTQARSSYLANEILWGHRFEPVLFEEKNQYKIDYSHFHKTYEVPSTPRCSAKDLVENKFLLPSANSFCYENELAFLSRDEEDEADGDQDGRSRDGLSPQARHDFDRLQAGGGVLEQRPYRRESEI

[5] = target: T4, Kir2.3 (Homo sapiens, UniProt P48050); assay: Tl+ flux selectivity assay, Kir2.3; conditions: for Kir Channel Selectivity (Fold) 2.3: Thallium flux, Kir7.1 over Kir2.3
T4 sequence (P48050 1-445): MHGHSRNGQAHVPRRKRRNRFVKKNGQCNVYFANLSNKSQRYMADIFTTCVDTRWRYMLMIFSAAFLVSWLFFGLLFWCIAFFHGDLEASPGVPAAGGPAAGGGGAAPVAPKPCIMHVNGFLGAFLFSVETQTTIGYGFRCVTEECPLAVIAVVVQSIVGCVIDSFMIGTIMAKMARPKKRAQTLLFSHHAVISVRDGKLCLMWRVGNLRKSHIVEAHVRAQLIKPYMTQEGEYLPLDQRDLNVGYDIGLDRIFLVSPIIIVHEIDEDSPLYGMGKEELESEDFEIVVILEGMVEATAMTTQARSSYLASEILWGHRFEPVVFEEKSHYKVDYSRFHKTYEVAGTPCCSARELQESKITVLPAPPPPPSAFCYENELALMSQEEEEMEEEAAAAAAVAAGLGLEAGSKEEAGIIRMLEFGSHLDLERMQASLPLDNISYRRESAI

## CC(C)OC(=O)NC1CCN(Cc2cc(Cl)c3cccnc3c2O)CC1 [Compound 19, iso-Propyl (1-((5-chloro-8-hydroxyquinolin-7-yl)methyl)piperidin-4-yl)carbamate]
[1]
  Kir Channel Selectivity (Fold) 3.1/3.2: at least 23 Fold
[1]; listed as 19 (ML418)
  Kir Channel Selectivity (Fold) 3.1/3.2: >23 Fold
[2]
  Kir Channel Selectivity (Fold) 4.1: at least 23 Fold
[2]; listed as 19 (ML418)
  Kir Channel Selectivity (Fold) 4.1: >23 Fold
[3]
  Kir Channel Selectivity (Fold) 1.1: at least 23 Fold
[3]; listed as 19 (ML418)
  Kir Channel Selectivity (Fold) 1.1: >23 Fold
[4]
  Kir Channel Selectivity (Fold) 2.2: at least 23 Fold
[4]; listed as 19 (ML418)
  Kir Channel Selectivity (Fold) 2.2: >23 Fold
[5]
  Kir Channel Selectivity (Fold) 2.3: at least 23 Fold
[5]; listed as 19 (ML418)
  Kir Channel Selectivity (Fold) 2.3: >23 Fold

## Oc1c(CN2CCC(Cc3ccccc3)CC2)cc(Cl)c2cccnc12 [VU714]
[1]
  Kir Channel Selectivity (Fold) 3.1/3.2: >5 Fold
[1]; read-out: Kir3.1/3.2 IC50 (Tl+ flux)
  IC50: > 30 µM
[2]
  Kir Channel Selectivity (Fold) 4.1: 2 Fold
[2]; read-out: Kir4.1 IC50 (Tl+ flux)
  IC50: 13 µM
[3]
  Kir Channel Selectivity (Fold) 1.1: 3 Fold
[4]
  Kir Channel Selectivity (Fold) 2.2: >5 Fold
[4]; read-out: Kir2.2 IC50 (Tl+ flux)
  IC50: > 30 µM
[5]
  Kir Channel Selectivity (Fold) 2.3: >5 Fold
[5]; read-out: Kir2.3 IC50 (Tl+ flux)
  IC50: > 30 µM
